Compound activity from PubChem.
Sampled rows, rich in hits. Any-hit rate of the full collection: about 4.7%.
Mdm2 MdmX PPI: human Mdm2/MdmX binding inhibition | O15151+Q00987 | SaOS-2 split-luciferase Mdm2/MdmX complementation, luminescence | AID 485346 | inhibition, % at 8 µM | actives 3% (n = 330,000);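 active = inhibition of at least 50% at 8 µM in the primary screen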
VIM-2 inh: blocks Pseudomonas aeruginosa VIM-2 metallo-beta-lactamase. purified VIM-2, nitrocefin hydrolysis, epi-absorbance fluorescence. inhibition, % at 5.6 µM. actives 0.89% (n = 290,000). AID 1527;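 active = inhibition above the mean of all tested compounds plus 3 SD, cutoff set per screening run, cut at about 7.5% in these data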;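 note: red hydrolysis product quenches plate fluorescence so inhibitors raise well fluorescence; 0% = enzyme with DMSO and 100% = DMSO without enzyme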
Jurkat NFkB inh: lowers PMA/ionomycin-induced NF-kB signal in Jurkat cells. inhibition, % at 4 µM. PMA/ionomycin-induced NF-kB luciferase reporter, luminescence. actives 0.53% (n = 330,000); in the data active = inhibition above about 50%
IMP-1 inhibitor: blocks Pseudomonas aeruginosa IMP-1 metallo-beta-lactamase | purified IMP-1, nitrocefin hydrolysis, epi-absorbance fluorescence | inhibition, % at 5.6 µM | actives 0.45% (n = 290,000) | AID 1556;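 active = inhibition above the mean plus 3 SD of all compounds in the same screening run, cut at about 4.5% in these data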;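 note: 0% = IMP-1 with DMSO and 100% = DMSO wells lacking enzyme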
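Material – recombinant IMP-1 enzyme, purified · Amount – IMP-1 0.2 nM before substrate addition · Medium – HEPES buffer pH 7.1 with ZnSO4 and Brij 35 · Timing – 25 °C, 15 min preincubation, 25 min reaction · Measured by – plate fluorescence quenching by hydrolysis product, ex 480/em 530 nm · Read-out – percent enzyme inhibition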
697 NFkB inh: lowers PMA/ionomycin-induced NF-kB signal in 697 B cells | actives 0.33% (n = 330,000) | 697 B-cell NF-kB luciferase reporter, 16 h | inhibition, % at 4 µM; in the data active = inhibition above about 35%
aSyn UTR inh: MLPCN primary screen, SNCA 5' untranslated region | alpha-synuclein 5'UTR reporter, inhibitor activity | inhibition, % (tested at 7.5 µM) | actives 0.82% (n = 300,000); in the data active = inhibition above about 60%;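 note: H4 neuroglioblastoma cells stably carrying SNCA 5'UTR luciferase fusion; 0% = DMSO wells and 100% = positive control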
Mdm2-MdmX conf: confirmation of human Mdm2/MdmX interaction inhibitors; shares compounds with Mdm2 MdmX PPI; Mdm2-MdmX binding, luminescent assay; inhibition, % at 8 µM; actives 55% (n = 10,000); AID 489028; in the data active = inhibition above about 40%
Full FLuc ctr: inhibits full-length luciferase, flagging false Mdm2/MdmX hits; inhibition, % at 8 µM; shares compounds with Mdm2 MdmX PPI; actives 77% (n = 6,200); AID 504607; SaOS-2 full-length luciferase counterscreen, luminescence;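 active = mean inhibition at 8 µM reaching about 37%, which flags the compound as non-specific, limit read from the data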;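 note: p53-null SaOS-2 cells with luciferase driven by a doxycycline-inducible promoter; compound on cells about two nights before reading with doxycycline added after day one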
Active calls of the source: *.

Results for COCCn1c(SCC(=O)Nc2cccc(F)c2)nc2c([nH]c3ccccc32)c1=O ?
Mdm2 MdmX PPI: 88*; VIM-2 inh: 0; Jurkat NFkB inh: 0; IMP-1 inhibitor: -2; 697 NFkB inh: 5; aSyn UTR inh: 2; Mdm2-MdmX conf: 66*; Full FLuc ctr: 47*

What do the screens show for `COc1cccc(NC(=O)COC(=O)c2c3c(nc4ccccc24)CCC(C)C3)c1` (configuration not stated)?
Mdm2 MdmX PPI: 79*; VIM-2 inh: -2; Jurkat NFkB inh: 26; IMP-1 inhibitor: -1; 697 NFkB inh: 18; aSyn UTR inh: 7; Mdm2-MdmX conf: 64*; Full FLuc ctr: 64*

What do the screens show for `CCN(C[C@H]1N[C@@](CC)(C(=O)OC)[C@H]2C(=O)N(Cc3ccccc3)C(=O)[C@@H]12)C(=O)c1ccc(C(C)(C)C)cc1`?
Mdm2 MdmX PPI: 75*; Jurkat NFkB inh: 19; 697 NFkB inh: 28; Mdm2-MdmX conf: 68*; Full FLuc ctr: 55*

Results for Cc1cccc(NC(=O)CNC(=O)CSc2ncccn2)c1C ?
Mdm2 MdmX PPI: 4; Jurkat NFkB inh: -8; 697 NFkB inh: -10

How did O=C(Cc1ccccc1)NS(=O)(=O)c1ccc(N=NN2CCOCC2)cc1 do in these assays?
Mdm2 MdmX PPI: 87*; VIM-2 inh: -1; Jurkat NFkB inh: -7; IMP-1 inhibitor: 0; 697 NFkB inh: -11; aSyn UTR inh: 1; Mdm2-MdmX conf: -14

How did Cc1ccc(-c2cc(C(=O)Nc3ccc(S(=O)(=O)Nc4cc(C)on4)cc3)c3ccccc3n2)c(C)c1 do in these assays?
Mdm2 MdmX PPI: 12; VIM-2 inh: -3; Jurkat NFkB inh: 10; IMP-1 inhibitor: -1; 697 NFkB inh: 26; aSyn UTR inh: 5

How did CCCCN(C(=O)C(C)(C)Oc1ccc(Cl)cc1)c1c(N)n(CCC)c(=O)[nH]c1=O do in these assays?
Mdm2 MdmX PPI: 34; Jurkat NFkB inh: 8; 697 NFkB inh: 15

How did CC(=O)Nc1ccc(S(=O)(=O)N(C)CC(=O)N/N=C/c2ccc(C(=O)O)cc2)cc1 do in these assays?
Mdm2 MdmX PPI: 4; VIM-2 inh: 0; Jurkat NFkB inh: 3; IMP-1 inhibitor: 2; 697 NFkB inh: 8; aSyn UTR inh: 14

What do the screens show for `COc1cc2ccccc2cc1C(=O)N/N=C/c1ccc2c(c1)OCO2`?
Mdm2 MdmX PPI: 51*; VIM-2 inh: -4; Jurkat NFkB inh: 29; IMP-1 inhibitor: -4; 697 NFkB inh: -20; aSyn UTR inh: -163; Mdm2-MdmX conf: 70*; Full FLuc ctr: 53*

How did Cc1ccc(S(=O)(=O)NCCC(=O)Nc2ccc(C)cc2C(=O)c2ccccc2)cc1 do in these assays?
Mdm2 MdmX PPI: 26; VIM-2 inh: -3; Jurkat NFkB inh: -9; IMP-1 inhibitor: 0; 697 NFkB inh: -8; aSyn UTR inh: 12

What do the screens show for `CSc1c(CC(=O)Nc2ccccc2)n(Cc2ccccc2)c2ccccc12`?
Mdm2 MdmX PPI: 60*; VIM-2 inh: 0; Jurkat NFkB inh: 5; IMP-1 inhibitor: -3; 697 NFkB inh: -3; aSyn UTR inh: -1; Mdm2-MdmX conf: 7

How did COc1cc(OC)cc(-c2c(-c3cccs3)c3cc(-c4ccc(C(N)=O)cc4)ccc3n2C)c1 do in these assays?
Mdm2 MdmX PPI: 86*; Jurkat NFkB inh: 16; 697 NFkB inh: 0; Mdm2-MdmX conf: -16

What do the screens show for `Nc1c(C(=O)Nc2ccc(S(=O)(=O)N3CCCC3)cc2)sc2nc3ccc(OC(F)(F)F)cc3cc12`?
Mdm2 MdmX PPI: 90*; VIM-2 inh: -3; Jurkat NFkB inh: -1; IMP-1 inhibitor: -2; 697 NFkB inh: -16; aSyn UTR inh: 109*; Mdm2-MdmX conf: -12

What do the screens show for `CSc1nnnn1-c1ccc(C(=O)OCC(=O)N2CCOCC2)cc1`?
Mdm2 MdmX PPI: -14; VIM-2 inh: -3; Jurkat NFkB inh: -8; IMP-1 inhibitor: -1; 697 NFkB inh: -16; aSyn UTR inh: 5

How did CSc1nnc(NC(=O)c2nc(S(=O)(=O)Cc3ccccc3)ncc2Cl)s1 do in these assays?
Mdm2 MdmX PPI: 99*; VIM-2 inh: -5; Jurkat NFkB inh: 6; IMP-1 inhibitor: -4; 697 NFkB inh: -25; aSyn UTR inh: -35; Mdm2-MdmX conf: 94*; Full FLuc ctr: 2
